We go through one compound from ChEMBL document CHEMBL4765230, “Discovery of Orally Efficacious Phosphoinositide 3-Kinase δ Inhibitors with Improved Metabolic Stability” (J Med Chem, 2016).

The target of data set [1] is T1, Phosphatidylinositol 4,5-bisphosphate 3-kinase catalytic subunit delta isoform (Homo sapiens, UniProt O00329).
T1 sequence (O00329 whole entry): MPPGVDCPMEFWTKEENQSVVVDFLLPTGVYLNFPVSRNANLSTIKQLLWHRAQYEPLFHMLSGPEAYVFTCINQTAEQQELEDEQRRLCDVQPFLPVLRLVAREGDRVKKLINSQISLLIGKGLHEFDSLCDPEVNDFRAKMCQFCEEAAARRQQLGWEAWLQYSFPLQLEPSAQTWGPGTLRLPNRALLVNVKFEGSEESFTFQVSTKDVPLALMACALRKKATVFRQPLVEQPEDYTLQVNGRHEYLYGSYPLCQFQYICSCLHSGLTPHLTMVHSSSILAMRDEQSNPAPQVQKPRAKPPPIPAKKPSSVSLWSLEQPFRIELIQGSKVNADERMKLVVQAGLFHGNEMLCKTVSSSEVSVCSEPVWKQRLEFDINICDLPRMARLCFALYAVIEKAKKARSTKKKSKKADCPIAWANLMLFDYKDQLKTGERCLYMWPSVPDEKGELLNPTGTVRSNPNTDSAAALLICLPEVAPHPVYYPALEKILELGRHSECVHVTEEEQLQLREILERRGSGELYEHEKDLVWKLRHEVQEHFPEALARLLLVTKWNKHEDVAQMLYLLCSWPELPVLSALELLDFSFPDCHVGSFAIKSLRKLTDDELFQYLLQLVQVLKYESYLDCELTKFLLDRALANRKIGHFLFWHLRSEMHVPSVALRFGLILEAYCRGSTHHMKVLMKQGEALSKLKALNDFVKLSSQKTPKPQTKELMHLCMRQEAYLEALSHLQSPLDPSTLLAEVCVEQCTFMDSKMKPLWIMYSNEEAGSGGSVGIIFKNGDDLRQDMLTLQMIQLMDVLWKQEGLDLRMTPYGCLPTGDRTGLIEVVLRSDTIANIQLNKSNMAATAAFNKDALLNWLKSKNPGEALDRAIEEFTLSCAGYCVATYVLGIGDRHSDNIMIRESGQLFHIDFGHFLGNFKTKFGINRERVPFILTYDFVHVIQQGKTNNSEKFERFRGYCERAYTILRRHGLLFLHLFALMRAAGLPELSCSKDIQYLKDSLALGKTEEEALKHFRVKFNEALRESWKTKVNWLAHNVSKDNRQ
In words: Inhibition of PI3Kdelta in human whole blood assessed as reduction in anti-FCepsilonR1 mAb-stimulated basophil activation preincubated for 60 mins followed by anti-FCepsilonR1 mAb stimulation and measured after 25 mins by flow cytometry analysis. Type of data set: tissue-based.

Data set [2] can be described thus: Volume of distribution at steady state in dog at 1 mg/kg, iv. Type of data set: ADME, organism-based, Canis lupus familiaris. Conditions: in vivo, read-out: Vdss; call rule not given here. The essentials: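 Rats and dog received 1 mg/kg intravenously, formulated in 12% w/v Captisol in water. Volume of distribution was taken at steady state from the iv plasma profile. Three animals per dosing route.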

For data set [3], the target named is Phosphatidylinositol 4,5-bisphosphate 3-kinase catalytic subunit gamma isoform (Homo sapiens, UniProt P48736). In words: Inhibition of PI3K p110gamma in human basophil assessed as reduction in fMLP-induced basophil activation by flow cytometry analysis. The data set is classed as tissue-based. The method, boiled down:
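Basophil activation via fMLP (p110γ) in 25% serum or in isolated WBCs in low serum, with increasing compound concentrations. Anti-CD63-FITC/anti-CCR3-PE staining; ≥150 (25% serum) or ≥75 (low serum) CCR3-high basophils gated; % CD63-positive normalized to 0.3% DMSO vehicle; concentration corrected for reagent dilution.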
In general terms: In flow cytometry, cells or beads pass a laser one at a time.

Data set [4] is described as follows: Inhibition of CYP450 (unknown origin) at 25 uM. The data set is classed as ADME. Conditions: human.
Data set [5] in a line: Volume of distribution at steady state in Sprague-Dawley rat at 1 mg/kg, iv measured over 24 hrs by LC/MS/MS analysis. The data set is classed as ADME, organism-based. Conditions: in vivo, read-out: Vdss. The essentials: (§1)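 Single intravenous dose of 1 mg/kg. Vehicles: rats and dogs 5% ethanol/55% PEG 400/40% water; cynomolgus monkeys 5% ethanol/22% PEG 400/73% water; rhesus monkeys 5% ethanol/25% PEG 400/70% water. Plasma concentration–time data gave Vss and iv half-life. Reported as mean ± SD, n = 3.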

Data set [6] in a line: Terminal half life in Sprague-Dawley rat at 1 mg/kg, iv measured over 24 hrs by LC/MS/MS analysis. The data set is classed as ADME, organism-based. Conditions: in vivo, read-out: beta t1/2 (converted). The essentials:
as §1

The nature of data set [7]: MRT in Sprague-Dawley rat at 1 mg/kg, iv measured over 24 hrs by LC/MS/MS analysis. Type of data set: ADME, organism-based. As to conditions: in vivo. The essentials:
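Intravenous 1 mg/kg and oral 5 mg/kg doses. Vehicle: 5% ethanol/55% PEG 400/40% water for rats and dogs; 5% ethanol/22% PEG 400/73% water for cynomolgus; 5% ethanol/25% PEG 400/70% water for rhesus. Half-life and MRT from iv; mean ± SD, n = 3 per route.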

Data set [8] is described as follows: Volume of distribution at steady state in Beagle dog at 1 mg/kg, iv measured over 24 hrs by LC/MS/MS analysis. Type of data set: ADME, organism-based, Canis lupus familiaris. Conditions: in vivo, read-out: Vdss. The method, boiled down:
as §1

The nature of data set [9]: Volume of distribution at steady state in cynomolgus monkey at 1 mg/kg, iv measured over 24 hrs by LC/MS/MS analysis. Type of data set: ADME, organism-based, Macaca fascicularis. As to conditions: in vivo, read-out: Vdss. The essentials:
as §1

Data set [10] in a line: Terminal half life in cynomolgus monkey at 1 mg/kg, iv measured over 24 hrs by LC/MS/MS analysis. Type of data set: ADME, organism-based, Macaca fascicularis. Conditions: in vivo, read-out: beta t1/2 (converted). The method, boiled down:
as §1

Data set [11] in a line: Terminal half life in rhesus monkey at 1 mg/kg, iv measured over 24 hrs by LC/MS/MS analysis. As to conditions: in vivo, read-out: beta t1/2 (converted). Type of data set: ADME, organism-based, Macaca mulatta. The method, boiled down:
as §1

Data set [12] addresses T1, Phosphatidylinositol 4,5-bisphosphate 3-kinase catalytic subunit delta isoform. The data set is described as follows: Inhibition of PI3Kdelta in human whole blood assessed as inhibition of BCR-induced B-cell activation.
Data set [13] in a line: Plasma concentration in Lewis rat at 1 to 5 mg/kg, po measured at 12 hrs. The data set is classed as ADME, organism-based. As to conditions: dose 1-5 mg/kg. The method, boiled down:
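Female Lewis rats given a single oral dose of 1 or 5 mg/kg; plasma concentration–time profiles determined; mean ± SD, n = 3.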

In data set [14] the test system is Rattus norvegicus. In words: Antiarthritic activity in Lewis rat model of Freund's incomplete adjuvant-induced arthritis assessed as inhibition of cartilage damage at 0.3 to 3 mg/kg, po bid administered for 7 days at 12 hrs interval starting from day 10 to day 16 post-immunization by microscopic analysis relative to control. The data set is classed as functional. As to conditions: dose 0.3-3 mg/kg, time 7 day. On the set-up: scale not given: the % may be the effect or the level left. The essentials: (§2)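 Female Lewis rats with established collagen-induced arthritis dosed orally twice daily for 7 days at 0.3, 1 and 3 mg/kg, starting day 10 after second collagen immunization. Joint histopathology scored for pannus formation, cartilage damage, bone resorption and periosteal bone formation; ED50 derived. n = 8/treatment group, n = 4 normal controls.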

Data set [15] has as its system Rattus norvegicus. In words: Antiarthritic activity in Lewis rat model of Freund's incomplete adjuvant-induced arthritis assessed as inhibition of […] bone formation at 0.3 to 3 mg/kg, po bid administered for 7 days at 12 hrs interval starting from day 10 to day 16 post-immunization by microscopic analysis relative to control. Type of data set: functional. Details: scale not given: the % may be the effect or the level left. Conditions: dose 0.3-3 mg/kg, time 7 day. The essentials: as §2

Data set [16] in a line: Selectivity index, ratio of IC50 for inhibition of human full length PI3K p110gamma to IC50 for inhibition of human full length PI3K p110delta/p85alpha.
A short description of data set [17]: Mutagenecity in Salmonella typhimurium by Ames test. Type of data set: toxicity. Conditions: salmonella enterica subsp. enterica serovar typhimurium. Background: The Ames test uses bacterial strains that need an amino acid and regain growth without it when mutated back.

Sequence of Phosphatidylinositol 4,5-bisphosphate 3-kinase catalytic subunit gamma isoform (P48736 whole entry, canonical isoform): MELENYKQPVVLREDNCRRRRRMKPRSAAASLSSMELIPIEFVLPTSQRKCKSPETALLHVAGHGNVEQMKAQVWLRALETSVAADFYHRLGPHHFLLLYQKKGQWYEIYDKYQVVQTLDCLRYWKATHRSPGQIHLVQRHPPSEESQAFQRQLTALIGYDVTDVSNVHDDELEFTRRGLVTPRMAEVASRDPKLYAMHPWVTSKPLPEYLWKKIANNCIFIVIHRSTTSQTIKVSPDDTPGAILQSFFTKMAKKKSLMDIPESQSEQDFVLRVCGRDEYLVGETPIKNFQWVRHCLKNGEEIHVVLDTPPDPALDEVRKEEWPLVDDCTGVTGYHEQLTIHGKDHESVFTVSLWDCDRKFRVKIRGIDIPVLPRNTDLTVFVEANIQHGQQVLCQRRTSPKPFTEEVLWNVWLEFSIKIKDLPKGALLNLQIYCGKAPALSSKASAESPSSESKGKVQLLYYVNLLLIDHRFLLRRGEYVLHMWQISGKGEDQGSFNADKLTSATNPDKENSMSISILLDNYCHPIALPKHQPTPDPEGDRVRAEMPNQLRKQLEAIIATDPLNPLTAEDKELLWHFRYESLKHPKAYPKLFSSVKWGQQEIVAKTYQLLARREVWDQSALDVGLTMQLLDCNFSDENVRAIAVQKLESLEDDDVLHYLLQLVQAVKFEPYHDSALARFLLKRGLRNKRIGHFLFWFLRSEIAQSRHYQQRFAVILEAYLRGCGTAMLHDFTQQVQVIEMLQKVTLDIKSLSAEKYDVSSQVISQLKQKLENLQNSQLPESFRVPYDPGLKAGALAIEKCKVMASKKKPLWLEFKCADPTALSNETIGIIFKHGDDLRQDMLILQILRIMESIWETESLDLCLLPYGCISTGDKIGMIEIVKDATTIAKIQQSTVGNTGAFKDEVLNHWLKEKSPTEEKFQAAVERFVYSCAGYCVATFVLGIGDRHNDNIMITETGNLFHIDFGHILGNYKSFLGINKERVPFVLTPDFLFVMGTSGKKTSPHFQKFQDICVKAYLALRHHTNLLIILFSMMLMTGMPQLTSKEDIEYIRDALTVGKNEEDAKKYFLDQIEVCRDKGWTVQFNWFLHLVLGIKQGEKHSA

With `N#Cc1c(N)nc(N)nc1N[C@H](c1nc2c(F)ccc(Cl)c2c(=O)n1-c1cccnc1)C1CC1` [GS-9901], the values for the EC50 in data set [1], in [3] and in data set [12] were 1 nM, 404 nM and 2.4 nM, respectively. The Vd in data set [2] came out at 1.03 L/kg; in data set [5], 0.83 L/kg; in data set [8] it was 1.03 L/kg; in data set [9], 1.21 L/kg. In addition, in data set [4], the “inhibition (INH)” value is “Not Active”. In addition, the half-life in [6] is 2.04 h; in [10] it was 2.89 h; in [11], 2.45 h. In data set [7], this compound displayed an MRT of 1.95 h. In addition, in data set [13], the concentration at 12 h was greater than 0.032 µM. In addition, the Activity in the data set with Rattus norvegicus [14] is reported as 50%; in the data set on Rattus norvegicus [15], 48%; in data set [17], “Non-Toxic”. Further, the Ratio IC50 in [16] worked out at 190.

The EC50 is the concentration giving half of the maximal effect. For orientation: MRT means a mean duration of stay, worked out from the concentration-time curve.
